Hits are enriched below; roughly 0.99% of the tested compounds scored in any of these assays.
Rce1 inh: yeast Ras-converting enzyme inhibition. 0.27% of 290,000 active. yeast membranes, quenched prenylated peptide cleavage fluorescence. calls only. AID 2563. Q03530;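 active means fall in fluorescence gain of 50% or more versus controls, with final raw signal at or below 3038400; inconclusive means same 50% fall but final raw signal above 3038400; inactive means fall in fluorescence gain under 50%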;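 further: plate controls were neutral control wells for no effect and wells lacking membranes for full effect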
Dyrk1A ADPGlo: inhibitors of rat Dyrk1A kinase. Q63470. ADP-Glo luminescence, NFATc1 peptide. inhibition, % at 12.5 µM. 0.43% of 310,000 active. AID 504441; in the data active means inhibition above about 50%;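 further: plate controls were vehicle with enzyme for no effect and no enzyme for full effect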
STK33 inh: human STK33 kinase inhibition | Q9BYT3 | purified STK33, MBP phosphorylation, ADP-Glo luminescence | inhibition, % at 10 µM | 0.073% of 320,000 active | AID 2661;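 active means inhibition at or above 25%, using the most active replicate where run in duplicate; inactive means inhibition below 25%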
Target sequence (Q9BYT3 whole entry, looked up): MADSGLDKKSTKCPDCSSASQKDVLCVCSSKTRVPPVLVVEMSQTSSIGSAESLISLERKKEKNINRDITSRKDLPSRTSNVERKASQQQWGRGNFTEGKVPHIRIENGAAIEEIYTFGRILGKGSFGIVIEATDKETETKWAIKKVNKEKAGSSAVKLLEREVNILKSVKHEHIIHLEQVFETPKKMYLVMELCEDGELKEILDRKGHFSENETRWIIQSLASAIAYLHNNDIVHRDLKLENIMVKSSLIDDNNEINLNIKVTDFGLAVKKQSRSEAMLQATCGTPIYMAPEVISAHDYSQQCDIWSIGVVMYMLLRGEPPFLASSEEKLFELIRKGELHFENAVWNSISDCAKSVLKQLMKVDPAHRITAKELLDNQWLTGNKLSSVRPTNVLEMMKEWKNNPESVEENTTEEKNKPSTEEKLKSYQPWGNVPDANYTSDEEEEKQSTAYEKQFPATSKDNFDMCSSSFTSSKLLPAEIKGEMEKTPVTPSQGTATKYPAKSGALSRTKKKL
GSK3 alpha inh: human GSK-3 alpha kinase inhibition; inhibition, % at 10 µM; 0.1% of 320,000 active; ADP-Glo luminescence, 60 min;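 active means more than half of replicates show inhibition above 20%; inconclusive means some but at most half of replicates above 20% inhibition; inactive means no replicate shows inhibition above 20%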;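 further: GST-tagged GSK-3 alpha with peptide substrate and 25 µM ATP; 0% = DMSO neutral wells and 100% = GW8510 positive control wells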
AI-2 QS mod: Vibrio harveyi AI-2 quorum sensing modulation. Vibrio harveyi JMH597 AI-2 luminescence/OD600 ratio, 9 h; active compounds read low; strain lacks LuxN and CqsS sensors; 0 = neutral-control median. activity change, % at 7.5 µM. 0.4% of 300,000 active; in the data active means activity change below about -75%, passing the limit was not always enough; inconclusive means no clear call, values can overlap the other calls;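 further: luminescence divided by OD600 gain over 9 h not by final OD600 alone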
GSK3beta inhib: blocks human GSK3beta kinase activity | GST-GSK3beta kinase, ADP-Glo luminescence, 60 min; active compounds read low | activity score (negative = inhibition), % at 10 µM | 0.038% of 300,000 active | AID 2097;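 active means more than half of replicate wells score below -50%, meaning over 50% inhibition versus plate controls; inconclusive means some replicates but at most half score below -50%; inactive means no replicate scores below -50%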;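 further: 0% = median DMSO wells and -100% = median GW8510 positive control wells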
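Assay system: GST-fused GSK3beta enzyme, cell-free / Medium: Tris pH 7.5 buffer with MgCl2, DTT, BSA, heparin / Also added: peptide substrate plus 25 µM ATP (final) / Compound: 10 µM single point / Timing: kinase reaction with compound 60 min at room temperature / Detection: ADP-Glo luminescence / Benchmarks: DMSO neutral wells and GW8510 at 20 µM as positive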
JMH597 growth rt: retest Vibrio harveyi JMH597 growth inhibition; growth inhibition, % at 7.5 µM; shares compounds with AI-2 QS mod; AID 2726; OD600 absorbance, 9 h; lacks LuxN and CqsS sensors; 1% of 750 active;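 active means every replicate shows growth inhibition above 50%; inconclusive means at least half, but not all, replicates pass that cutoff; inactive means fewer than half of replicates pass it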
BB721 const-QS lum: retest counter-screen: lowers luminescence of constitutive-QS Vibrio harveyi BB721 | 95% of 750 active | AID 2727 | inhibition, % at 7.5 µM | shares compounds with AI-2 QS mod | 9 h;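 active means inhibition above about 80% in every replicate, not just on average, limit read from the data; inconclusive means at least half of replicates past the limit, but not all; inactive means fewer than half of replicates past the limit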
BB721 growth rt: retest Vibrio harveyi BB721 growth inhibition; OD600 absorbance, 9 h; shares compounds with AI-2 QS mod; growth inhibition, % at 7.5 µM; 3% of 750 active;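 active means every replicate shows growth inhibition above 50%; inconclusive means at least half but not all replicates above 50% inhibition; inactive means under half of replicates above 50% inhibition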
JMH597 AI-2 mod: Vibrio harveyi AI-2 signaling luminescence modulation – JMH597 strain, confirmation; inhibition, % at 7.5 µM; AID 2736; shares compounds with AI-2 QS mod; 97% of 750 active; Vibrio harveyi JMH597 AI-2 quorum sensing luminescence, 9 h; luxN and CqsS knockout, AI-2 only;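 active means every replicate shows more than 75% inhibition of signal versus neutral control wells; inconclusive means half to three quarters of replicates exceed 75% inhibition; inactive means fewer than half of replicates exceed 75% inhibition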
The depositor's hits bear a star; i = inactive; ? = inconclusive; . = no result given.

SMILES	Rce1 inh	Dyrk1A ADPGlo	STK33 inh	GSK3 alpha inh	AI-2 QS mod	GSK3beta inhib	JMH597 growth rt	BB721 const-QS lum	BB721 growth rt	JMH597 AI-2 mod
Cc1nc2ccc(NS(=O)(=O)c3c(F)cc(F)cc3Br)cc2s1	.	.	1	-3	.	.	.	.	.	.
O=c1[nH]c2c(s1)C(c1cccnc1)C1C3CCC(C3)C1S2 (stereo not drawn)	i	2	-2	49	15	-21	.	.	.	.
CN(c1ccccc1)S(=O)(=O)c1cccc(NC(=O)c2nn(C)c(=O)c3ccccc23)c1	.	-1	.	.	.	.	.	.	.	.
Cc1ccc(-c2cc(NC(=O)c3ccccc3[N+](=O)[O-])n[nH]2)cc1	i	29	-2	1	-95*	-1	-3	97*	-24	98*
O=S(=O)(Nc1ccc2oc(-c3ccccc3)nc2c1)c1ccccc1	i	0	-2	-1	23	3	.	.	.	.
COc1ccc(CNC(=S)Nc2ccccc2)cc1	i	.	-1	0	-61	-5	.	.	.	.
Cc1ccc(C)[n+](CC(=O)N2CCCCC2)c1	.	2	.	.	.	.	.	.	.	.
Fc1ccc(-c2nnn(Cc3nc4ccccc4s3)n2)cc1	.	-1	-2	-3	-90*	5	22	98*	25	98*
O=C(Nc1ccc(Nc2ccccc2)cc1)c1ccccc1	.	.	-5	-1	-91*	-2	38	95*	12	96*
CCCCCCCCN1[C@@H](CC(C)=O)c2cc(C(F)(F)F)ccc2S1(=O)=O	i	5	0	-2	-20	3	.	.	.	.
O=C(/C=C/c1ccccc1)NNc1ccc(Cl)cc1	i	-1	-1	-1	-97*	0	32	100*	?	100*
Cc1cc(NC(=O)COC(=O)[C@H](Cc2ccccc2)NC(=O)c2ccco2)no1	.	-2	.	.	.	.	.	.	.	.
O=C(COC(=O)c1ccc(Cl)s1)c1cc2ccccc2o1	i	-1	-1	1	-95*	-1	21	99*	29	99*
Cc1ccc(CNC(=O)/C=C/c2ccccc2Cl)cc1	i	6	0	-1	-93*	3	-4	96*	-3	97*
CC(=O)c1cccc(NC(=O)C2CC(c3ccc(F)cc3)=NO2)c1 (stereo not drawn)	i	3	-1	1	-91*	3	26	97*	19	98*
Cc1ccc(C(=O)OCC(=O)c2c[nH]c3ccccc23)cc1	i	-9	-1	-4	-79*	3	1	77*	13	86*
O=C(N/N=C/c1cc(Br)cs1)c1c[nH]c2ccccc12	i	15	0	1	-20	-6	.	.	.	.
CCN(CC)S(=O)(=O)c1cccc(NC(=O)COC(=O)c2cc(C)oc2C)c1	.	9	0	-4	11	2	.	.	.	.
CCC(NC(=S)NCc1ccc(F)cc1)c1ccccc1 (stereo not drawn)	i	2	0	3	14	0	.	.	.	.
CCc1ccc2nc(NC(=O)CSCc3c(C)noc3C)sc2c1	i	5	2	-2	-90*	4	11	94*	-109	96*
C=CCOc1c(CNc2ccc(C(=O)O)cc2)cccc1OCC	i	2	-1	0	-89*	0	5	95*	-2	98*

High-throughput results deposited in PubChem by Broad Institute.
